Published values collected from several papers.
Each line is one published result; the experiments were not run side by side.
Effect on: cell growth or viability

SMILES	cell line	test	setting	IC50
COc1cc(C(=O)c2nc(-c3ccnc4[nH]ccc34)c[nH]2)cc(OC)c1OC	PC-3	MTS	72 h	0.0301 µM
CCCCn1cnc2ccc(-c3ccc(NC(=O)NCCc4ccccc4)nc3)cc2c1=O	A549	CCK-8	72 h	> 10 µM
CC(=O)Nc1ccc(O)cc1	NIH3T3	–	96 h	65.4 µM
COc1ccccc1/C=N/N=C1\C(=O)Nc2ccccc21	HUVEC	MTT	48 h	112 µg/mL
CCCCC(=O)Nc1ccc(-c2ccc3ncn(CCC)c(=O)c3c2)c(C)n1	A549	CCK-8	72 h	> 10 µM
COc1cc(C(=O)c2nc(-c3cccc4[nH]ccc34)c(C)[nH]2)cc(OC)c1OC	PC-3	MTS	72 h	0.0192 µM
COc1cccc2c1C(=O)c1c(O)c3c(c(O)c1C2=O)C[C@@](O)(C(=O)CO)C[C@@H]3O[C@H]1C[C@H](N)[C@H](O)[C@H](C)O1	HUVEC	MTT	24 h	31.2 µM
NNc1nc2ccc(Br)cc2c(=O)n1-c1ccc(Cl)cc1	NIH3T3	MTT	48 h	19.7 µM
CC(=O)O[C@H]1[C@H](OC(C)=O)[C@@H](Nc2cc3cccnc3c3ncccc23)OC[C@@H]1OC(C)=O	HFF-1	MTT	48 h, dark	14 µM
COc1c(Cl)cccc1Nc1c(-c2ccncc2OC[C@@H]2COCCO2)[nH]c2c1C(=O)NCC2	NCI-H2170	ATP luminescence	–	0.0246 µM
CC1=CC(=O)C(C(C)C)=CC1=O	U-251	SRB	48 h	36.9 µM
CCCCn1cnc2ccc(-c3ccc(NC(=O)Nc4ccccc4)nc3)cc2c1=O	A549	CCK-8	72 h	1.24 µM
NNc1nc2ccc(Br)cc2c(=O)n1-c1ccccc1	NIH3T3	MTT	48 h	102 µM
CCOc1cc2ncc(C#N)c(Nc3ccc(OCc4ccccn4)c(Cl)c3)c2cc1NC(=O)/C=C/CN(C)C	NCI-H2170	ATP luminescence	–	0.0057 µM
O=C(NO)Nc1nc2ccc(Br)cc2c(=O)n1-c1ccccc1	NIH3T3	MTT	48 h	122 µM
Cc1c(C)c2c(c(C)c1O)CCC(C)(COc1ccc(CC3SC(=O)NC3=O)cc1)O2 (centres unmarked)	NIH3T3	–	96 h	37.1 µM
CCCn1cnc2ccc(-c3ccc(N4CCC(C)CC4=O)nc3)cc2c1=O (centres unmarked)	A549	CCK-8	72 h	> 10 µM
CN(C)C(=O)Nc1nc2c(Cl)cc(Cl)cc2c(=O)n1-c1ccccc1	NIH3T3	MTT	48 h	38.2 µM
CCCCC(=O)Nc1ncc(-c2ccc3ncn(CCC)c(=O)c3c2)cn1	A549	CCK-8	72 h	1.25 µM
O=C1Nc2ccccc2/C1=N/N=C/c1cccc([N+](=O)[O-])c1	HUVEC	MTT	48 h	119 µg/mL
